Assays:
[1] = target: T1, Adenosine receptor A1 (Homo sapiens) (UniProt P30542); experiment: Agonist activity at human adenosine A1 receptor expressed in CHO cells assessed as stimulation of ERK1/2 phosphorylation relative to control; type: functional, cell-based
T1 sequence (whole entry): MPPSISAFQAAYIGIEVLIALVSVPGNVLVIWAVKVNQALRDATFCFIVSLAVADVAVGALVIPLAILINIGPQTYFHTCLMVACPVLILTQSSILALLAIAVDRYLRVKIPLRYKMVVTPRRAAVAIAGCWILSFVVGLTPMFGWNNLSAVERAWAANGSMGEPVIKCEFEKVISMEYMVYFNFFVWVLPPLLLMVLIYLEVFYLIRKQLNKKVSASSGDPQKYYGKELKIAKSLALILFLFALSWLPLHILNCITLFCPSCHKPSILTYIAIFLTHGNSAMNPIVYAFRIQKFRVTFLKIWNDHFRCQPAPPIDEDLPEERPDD
Outline: (§1)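 Intact CHO-hA1 cells seeded at 40 000/well. After 6 h, washed and serum-starved in DMEM for 14 h. Pretreated 30 min with 0.8 IU/mL adenosine deaminase, then stimulated 5 min with compound ± 10 μM PD81,723. Lysed; phospho-ERK1/2 read by AlphaScreen SureFire after ≥3 h dark incubation at room temperature. Emax given as percent of the reference agonist. Mean ± SEM of ≥3 experiments. Fold shift in pEC50 versus control.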

[2] = target: T2, Adenosine receptor A1 (Homo sapiens, UniProt P30542); experiment: Agonist activity at human adenosine A1 receptor expressed in CHO cells assessed as stimulation of ERK1/2 phosphorylation in presence of 10 uM allosteric modulator PD-81723; type: functional, cell-based; outline: as §1
T2 sequence (P30542 whole entry): T1 sequence (whole entry)

[3] = target: T1, Adenosine receptor A1 (Homo sapiens); experiment: Selectivity ratio of EC50 for human adenosine A1 receptor-mediated ERK1/2 phosphorylation to EC50 for human adenosine A1 receptor-mediated ERK1/2 phosphorylation in presence of 10 uM allosteric modulator PD-81723 assessed as; outline: as §1
[4] = target: T2, Adenosine receptor A1; experiment: Displacement of […] from human adenosine A1 receptor expressed in CHO cells by scintillation counting in presence of 10 uM allosteric modulator PD-81723; type: cell-based
Outline: (§2)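 Equilibrium competition in 50 mM Tris HCl pH 7.4 with 0.8 IU/mL adenosine deaminase and 1.6 nM [3H]DPCPX. Increasing ligand concentrations ± 10 μM PD81,723. CHO-hA1 membranes (10 μg protein) incubated 1 h at 25 °C. GF/B filtration, scintillation counting. Nonspecific binding defined with 10 μM CPA. High- and low-affinity Ki taken from biphasic curves.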

[5] = target: T1, Adenosine receptor A1 (Homo sapiens); experiment: Agonist activity at human adenosine A1 receptor expressed in CHO cells assessed as [35S]GTPgammaS binding by scintillation counting relative to control; type: functional, cell-based
Outline: (§3)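 CHO-hA1 membranes (5 μg protein) preincubated 30 min at 25 °C in 50 mM Tris, 100 mM NaCl, 10 mM MgCl, pH 7.4 with 3 μM GDP and a concentration range of agonist, with or without 10 μM PD81,723. 0.3 nM (final) [35S]GTPγS then added for 45 min at 25 °C. Filtration, washing, scintillation counting. Emax given as percent of maximal stimulation by the reference agonist. Control and PD81,723 pEC50 compared to give fold shift.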

[6] = target: T2, Adenosine receptor A1; experiment: Displacement of […] from human adenosine A1 receptor expressed in CHO cells by scintillation counting; type: cell-based; outline: as §2
[7] = target: T1, Adenosine receptor A1 (Homo sapiens); experiment: Displacement of [3H]CCPA from human adenosine A1 receptor expressed in CHO cells by scintillation counting relative to control; type: cell-based
Outline: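 Filtration and scintillation counting. Nonspecific binding defined with 10 μM CPA. pKi and maximal displacement given as percent of specific binding. pKi compared by one-way ANOVA with Bonferroni test.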

[8] = target: T1, Adenosine receptor A1 (Homo sapiens); experiment: Agonist activity at human adenosine A1 receptor expressed in CHO cells assessed as stimulation of ERK1/2 phosphorylation in presence of 10 uM allosteric modulator PD-81723 relative to control; type: functional, cell-based; outline: as §1
[9] = target: T1, Adenosine receptor A1 (Homo sapiens); experiment: Displacement of […] from human adenosine A1 receptor expressed in CHO cells by scintillation counting relative to control; type: cell-based; parameters: concentration or dose not given beside the values; outline: as §2
[10] = target: T1, Adenosine receptor A1 (Homo sapiens); experiment: Agonist activity at human adenosine A1 receptor expressed in CHO cells assessed as [35S]GTPgammaS binding by scintillation counting in presence of 10 uM allosteric modulator PD-81723 relative to control; type: functional, cell-based; outline: as §3
[11] = target: T2, Adenosine receptor A1; experiment: Agonist activity at human adenosine A1 receptor expressed in CHO cells assessed as stimulation of ERK1/2 phosphorylation; type: functional, cell-based; outline: as §1
[12] = target: T2, Adenosine receptor A1; experiment: Agonist activity at human adenosine A1 receptor expressed in CHO cells assessed as [35S]GTPgammaS binding by scintillation counting in presence of 10 uM allosteric modulator PD-81723; type: functional, cell-based; outline: as §3
[13] = target: T1, Adenosine receptor A1 (Homo sapiens); experiment: Selectivity ratio of EC50 for human adenosine A1 receptor to EC50 for human adenosine A1 receptor in presence of 10 uM allosteric modulator PD-81723; outline: as §3
[14] = target: T2, Adenosine receptor A1; experiment: Agonist activity at human adenosine A1 receptor expressed in CHO cells assessed as [35S]GTPgammaS binding by scintillation counting; type: functional, cell-based; outline: as §3
[15] = target: T2, Adenosine receptor A1; experiment: Displacement of […] from human adenosine A1 receptor expressed in CHO cells at low affinity site by scintillation counting; type: cell-based; outline: as §2
[16] = target: T2, Adenosine receptor A1; experiment: Displacement of […] from human adenosine A1 receptor expressed in CHO cells at high affinity site by scintillation counting; type: cell-based; outline: as §2
[17] = target: T2, Adenosine receptor A1; experiment: Enhancement of [3H]CCPA binding to human adenosine A1 receptor expressed in CHO cells by scintillation counting

SMILES | Ki ([4]; read-out: Ki) [nM] | Ki ([6]; read-out: Ki) [nM] | Ki ([6]; read-out: pKi (converted)) [nM] | Emax [7] [%] | Activity [9] [%] | Ki ([4]; read-out: pKi (converted)) [nM] | also measured
Nc1sc2c(c1C(=O)c1ccc(Cl)c(Cl)c1)CCN(CCCCCCCCCOc1ccc(Nc3ncnc4c3ncn4[C@@H]3O[C@H](CO)[C@@H](O)[C@H]3O)cc1)C2 | 651 | 679 | 661 | 79 | 83 | – | Emax [1]: 123%; EC50 ([2]; read-out: EC50): 813 nM; EC50 ([2]; read-out: pEC50 (converted)): 692 nM; Ratio EC50 [3]: 1.3; Emax [5]: 110%; Emax [8]: 122%; Emax [10]: 105%; EC50 ([11]; read-out: EC50): 1070 nM; EC50 ([11]; read-out: pEC50 (converted)): 955 nM; EC50 ([12]; read-out: EC50): 181 nM; EC50 ([12]; read-out: pEC50 (converted)): 178 nM; Ratio EC50 [13]: 2.2; EC50 ([14]; read-out: EC50): 390 nM
Nc1sc2c(c1C(=O)c1ccc(Cl)c(Cl)c1)CCN(CCCCOc1ccc(Nc3ncnc4c3ncn4[C@@H]3O[C@H](CO)[C@@H](O)[C@H]3O)cc1)C2 | 313 | 618 | – | – | 100 | – | –
Nc1sc2c(c1C(=O)c1ccc(Cl)c(Cl)c1)CCN(CCCCCCCOc1ccc(Nc3ncnc4c3ncn4[C@@H]3O[C@H](CO)[C@@H](O)[C@H]3O)cc1)C2 | 347 | 450 | – | – | 91 | – | –
COc1ccc(Nc2ncnc3c2ncn3[C@@H]2O[C@H](CO)[C@@H](O)[C@H]2O)cc1 | 195 | 842 | 832 | 100 | 100 | 191 | Emax [1]: 100%; EC50 ([2]; read-out: EC50): 5 nM; Ratio EC50 [3]: 4.4; Emax [5]: 100%; Ki ([15]; read-out: Ki): 1990 nM; Ki ([15]; read-out: pKi (converted)): 1860 nM; Emax [8]: 131%; Emax [10]: 91%; EC50 ([11]; read-out: EC50): 22 nM; EC50 ([11]; read-out: pEC50 (converted)): 20.9 nM; EC50 ([12]; read-out: EC50): 29 nM; EC50 ([12]; read-out: pEC50 (converted)): 30.2 nM; Ratio EC50 [13]: 4.9; EC50 ([14]; read-out: EC50): 142 nM; EC50 ([14]; read-out: pEC50 (converted)): 123 nM; Ki ([16]; read-out: Ki): 71 nM; Ki ([16]; read-out: pKi (converted)): 42.7 nM
Nc1sc2c(c1C(=O)c1ccc(Cl)c(Cl)c1)CCN(CCCOc1ccc([N+](=O)[O-])cc1)C2 | – | – | – | 204 | – | – | EC50 [17]: 3700 nM
Nc1sc2c(c1C(=O)c1ccc(Cl)c(Cl)c1)CCN(CCCCCCCCOc1ccc(Nc3ncnc4c3ncn4[C@@H]3O[C@H](CO)[C@@H](O)[C@H]3O)cc1)C2 | 591 | 836 | 776 | – | 65 | 457 | –
Nc1sc2c(c1C(=O)c1ccc(Cl)c(Cl)c1)CCN(CCCOc1ccc(Nc3ncnc4c3ncn4[C@@H]3O[C@H](CO)[C@@H](O)[C@H]3O)cc1)C2 | 268 | 439 | 417 | – | 100 | 245 | –
Nc1sc2c(c1C(=O)c1ccc(Cl)c(Cl)c1)CCN(CCOc1ccc([N+](=O)[O-])cc1)C2 | – | – | – | 250 | – | – | EC50 [17]: 8500 nM
Cc1sc(N)c(C(=O)c2cccc(C(F)(F)F)c2)c1C | – | – | – | 140 | – | – | –
Nc1sc2c(c1C(=O)c1ccc(Cl)c(Cl)c1)CCN(CCCCCOc1ccc([N+](=O)[O-])cc1)C2 | – | – | – | 185 | – | – | EC50 [17]: 5200 nM
Nc1sc2c(c1C(=O)c1ccc(Cl)c(Cl)c1)CCN(CCCCCCOc1ccc(Nc3ncnc4c3ncn4[C@@H]3O[C@H](CO)[C@@H](O)[C@H]3O)cc1)C2 | 288 | 419 | 479 | – | 103 | 275 | –
Nc1sc2c(c1C(=O)c1ccc(Cl)c(Cl)c1)CCN(CCOc1ccc(Nc3ncnc4c3ncn4[C@@H]3O[C@H](CO)[C@@H](O)[C@H]3O)cc1)C2 | 469 | 751 | 741 | – | 100 | – | –
Nc1sc2c(c1C(=O)c1ccc(Cl)c(Cl)c1)CCN(CCCCCCCCCCOc1ccc(Nc3ncnc4c3ncn4[C@@H]3O[C@H](CO)[C@@H](O)[C@H]3O)cc1)C2 | 1360 | 1470 | 1260 | – | 55 | 1290 | –
Nc1sc2c(c1C(=O)c1ccc(Cl)c(Cl)c1)CCN(CCCCCOc1ccc(Nc3ncnc4c3ncn4[C@@H]3O[C@H](CO)[C@@H](O)[C@H]3O)cc1)C2 | 114 | 219 | 214 | 97 | 100 | 110 | Emax [1]: 114%; EC50 ([2]; read-out: EC50): 89 nM; Ratio EC50 [3]: 1.8; Emax [5]: 110%; Emax [8]: 131%; Emax [10]: 97%; EC50 ([11]; read-out: EC50): 156 nM; EC50 ([11]; read-out: pEC50 (converted)): 151 nM; EC50 ([12]; read-out: EC50): 52 nM; Ratio EC50 [13]: 5.2; EC50 ([14]; read-out: EC50): 273 nM; EC50 ([14]; read-out: pEC50 (converted)): 269 nM

From ChEMBL document CHEMBL1156209, “Hybrid ortho/allosteric ligands for the adenosine A(1) receptor” (J Med Chem, 2010)
